From ChEMBL document CHEMBL4376862, “Synthesis and evaluation of novel chlorophyll a derivatives as potent photosensitizers for photodynamic therapy” (Eur J Med Chem, 2020)

Assays:
[1] = Therapeutic index, ratio of TC50 for human A549 cells under dark to IC50 for human A549 cells irradiated with 1 J/cm2 of 650 nanometer laser light; type: toxicity, cell-based; details: read-out: TI
Outline: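 A549 cells (F-12K, 10% FBS, 37 °C, 5% CO2) seeded 24 h, then exposed to 0–10 photosensitizer for 24 h. Dark arm: MTT 48 h later. Light arm: 650 nm laser, 1 J/cm2 (25 mW/cm2, 40 s), then MTT. A570 viability relative to control, triplicate. Ratio = dark TC50 / irradiated IC50.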

[2] = Octanol/water partition coefficient, logP of compound by shake flask method; type: physicochemical
Outline: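 Shake-flask method: equilibrium concentrations in octanol and water measured by UV-vis absorbance; log P taken as log of octanol/water concentration ratio (mg/L).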

[3] = Absorption property of compound in DMSO assessed as strong absorption wavelength at 1 x 10^-3 M by UV-spectra analysis; type: physicochemical; details: 1000 µM
Outline: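 Stocks 1 mM in DMSO; spectra run over […] range (units as printed), 300–800 nm in 1 nm steps, room temperature, quartz cuvettes, UV-vis spectrophotometer.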

[4] = Emission property of a compound in DMSO assessed as red shift at 5 uM on excitation with light at 410 to 415 nm by 3D fluorescence spectra analysis; type: physicochemical
Outline: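 Stock 1 mM in DMSO, measured at […] (so in the source); excitation scanned 350–640 nm, emission 600–750 nm, 1 nm steps, room temperature, quartz cuvettes; 3D fluorescence matrix spectra recorded.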

[5] = Induction of ROS generation in DMF solution assessed as slope of the photodegradation rate of DPBF at 2 uM followed by irradiation measured every 10 secs by spectrophotometric analysis; type: functional
[6] = Drug uptake in human A549 cells incubated upto 24 hrs by fluorescence spectrophotometer analysis; type: ADME, cell-based; details: a549, 24 h
Outline: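 A549 cells (F-12K, 10% FBS, 37 °C, 5% CO2) grown in 24 wells and exposed to photosensitizer for 0.5, 1, 2, 4, 8, 12 or 24 h; cells harvested by digestion, fluorescence read on a spectrophotometer.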

[7] = Dark toxicity in human A549 cells assessed as reduction in cell viability incubated under dark for 24 hrs measured after 48 hrs by MTT assay; type: cell-based; details: read-out: TC50
Outline: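 A549 cells seeded at 5×10^4 cells/100 µL per well for 24 h, treated in the dark with […] (so in the source) for 24 h; MTT added 4 h, absorbance 570 nm, 48 h later; viability as OD treated/OD control; triplicate, mean ± SD.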

A549 [8] = assay: Phototoxicity against human A549 cells assessed as reduction in cell proliferation irradiated with 1 J/cm2 of 650 nanometer laser light preincubated for 24 hrs measured after 48 hrs by MTT assay; type: functional, cell-based; details: A549, light or radiation study
Outline: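 A549 cells seeded 5×10^4 cells/100 µL per well, given […] for 24 h, then 650 nm semiconductor laser at 1 J/cm2 (25 mW/cm2, 40 s); MTT 4 h, absorbance 570 nm; viability vs control; triplicate, mean ± SD.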

A549 [9] = assay: Photodynamic antitumor activity against human A549 cells xenografted in BALB/c nude mouse assessed as decrease in tumor weight at 0.3 mg/kg, iv followed by laser light irradiation at 120 J/cm2 measured after 14 days; type: functional
Outline: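 Male BALB/c nude mice (5–6 weeks, 14–16 g) given 2×10^6 A549 cells s.c. in 0.2 mL PBS; at 6–7 mm tumors randomized into ten groups; drug via tail vein, 650 nm diode laser 120 J/cm2 at 180 mW/cm2 24 h later; caliper volume a×b²/2, followed 14 days.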

[10] = Induction of ROS generation in DMF solution assessed as ROS quantum yield at 2 uM followed by irradiation measured every 10 secs by spectrophotometric analysis; type: functional
[11] = Absorption property of compound in DMSO assessed as Q band absorption at 1 x 10^-3 mM by UV-spectra analysis; details: 1 µM

Row | SMILES | logP [2] | Activity [3] [nm] | Activity [4] [nm] | Drug uptake [6] | Activity [11] [nm] | selectivity ratio [1] | K [5] [s⁻¹] | CC50 at 24 h [7] [µM] | IC50 (A549 [8]) [nM] | Activity (A549 [9]) [g] | Ratio [10]
1 | CCCCCOC(C)c1c(C)c2cc3nc(c4c5[nH]c(cc6nc(cc1[nH]2)C(C)=C6CC)c(C)c5C(=O)C4)[C@@H](CCC(=O)NCC(=O)CCC(=O)O)[C@@H]3C (stereo partly specified) | 2.61 | 660 to 670 | 661 to 669 | Active | – | 10.4 | 0.0353 | 1.04 | 100 | 0 | 1.76
2 | CCCOCCOC(C)c1c(C)c2cc3nc(c4c5[nH]c(cc6nc(cc1[nH]2)C(C)=C6CC)c(C)c5C(=O)C4)[C@@H](CCC(=O)NCC(=O)CCC(=O)O)[C@@H]3C (stereo partly specified) | 2.22 | 660 to 670 | 661 to 669 | Active | – | 3.42 | 0.0329 | 4 | 1170 | 0.1154 | 1.65
3 | C=Cc1c(C)c2cc3nc(c4c5[nH]c(cc6nc(cc1[nH]2)C(C)=C6CC)c(C)c5C(=O)C4)[C@@H](CCC(=O)NCC(=O)CCC(=O)O)[C@@H]3C | 2.28 | 660 to 670 | 661 to 669 | Active | 669 | 1.59 | 0.0251 | 3.19 | 2010 | 0.2826 | 1.25

Continued, in another order:

Row | logP [2] | Activity [3] [nm] | Activity [4] [nm] | Drug uptake [6] | Activity [11] [nm] | SMILES | selectivity ratio [1] | K [5] [s⁻¹] | CC50 at 24 h [7] [µM] | IC50 (A549 [8]) [nM] | Activity (A549 [9]) [g] | Ratio [10]
4 | 1.91 | 660 to 670 | 661 to 669 | Active | – | CCC1=C(C)c2cc3[nH]c(cc4nc(c5c6[nH]c(cc1n2)c(C)c6C(=O)C5)[C@@H](CCC(=O)NCC(=O)CCC(=O)O)[C@@H]4C)c(C)c3C(C)OC (stereo partly specified) | 4.54 | 0.0195 | 2.68 | 590 | 0.1265 | 0.975
5 | 2.16 | 660 to 670 | 661 to 669 | Active | – | CCOC(C)c1c(C)c2cc3nc(c4c5[nH]c(cc6nc(cc1[nH]2)C(C)=C6CC)c(C)c5C(=O)C4)[C@@H](CCC(=O)NCC(=O)CCC(=O)O)[C@@H]3C (stereo partly specified) | 4.74 | 0.0161 | 3.27 | 690 | 0.0527 | 0.805
